In ChEMBL document CHEMBL4371006, “Discovery of N-[4-(Quinolin-4-yloxy)phenyl]benzenesulfonamides as Novel AXL Kinase Inhibitors” (J Med Chem, 2018):

Assays:
[1] = target: Tyrosine-protein kinase ABL1 (Homo sapiens) (UniProt P00519); assay: Inhibition of ABL (unknown origin) using biotinylated peptide as substrate at 10 uM by TR-FRET assay relative to control
[2] = target: T1, Tyrosine-protein kinase receptor UFO (Homo sapiens, UniProt P30530); assay: Inhibition of AXL (unknown origin) phosphorylation after 1 hr by ELISA
T1 sequence (P30530 whole entry): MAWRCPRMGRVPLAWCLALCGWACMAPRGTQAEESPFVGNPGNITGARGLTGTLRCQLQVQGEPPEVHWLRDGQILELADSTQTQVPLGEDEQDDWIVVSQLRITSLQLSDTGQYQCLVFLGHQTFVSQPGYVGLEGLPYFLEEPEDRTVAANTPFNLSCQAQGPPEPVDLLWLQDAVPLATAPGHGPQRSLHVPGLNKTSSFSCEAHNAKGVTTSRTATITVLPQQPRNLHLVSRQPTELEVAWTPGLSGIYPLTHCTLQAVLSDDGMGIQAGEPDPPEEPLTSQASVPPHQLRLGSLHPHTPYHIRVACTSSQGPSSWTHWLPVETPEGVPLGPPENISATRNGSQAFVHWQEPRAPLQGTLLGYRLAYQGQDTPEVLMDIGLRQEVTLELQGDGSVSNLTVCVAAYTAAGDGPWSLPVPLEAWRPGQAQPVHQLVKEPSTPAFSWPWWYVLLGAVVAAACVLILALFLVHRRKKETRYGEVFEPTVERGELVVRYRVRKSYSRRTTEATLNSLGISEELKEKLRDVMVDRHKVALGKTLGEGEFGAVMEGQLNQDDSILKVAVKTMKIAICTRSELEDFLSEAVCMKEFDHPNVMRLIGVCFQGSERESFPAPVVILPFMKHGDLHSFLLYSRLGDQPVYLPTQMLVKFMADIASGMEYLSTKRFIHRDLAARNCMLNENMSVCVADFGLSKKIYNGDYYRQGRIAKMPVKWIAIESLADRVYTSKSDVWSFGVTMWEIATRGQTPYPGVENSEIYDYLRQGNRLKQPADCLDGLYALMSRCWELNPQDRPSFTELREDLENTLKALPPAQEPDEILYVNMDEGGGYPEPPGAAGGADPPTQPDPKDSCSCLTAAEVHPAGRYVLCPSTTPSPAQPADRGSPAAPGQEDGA

[3] = target: Mast/stem cell growth factor receptor Kit (Homo sapiens) (UniProt P10721); assay: Inhibition of cKIT (unknown origin) using fluorescence labeled peptide as substrate at 10 uM by IMAP assay relative to control
Method in brief: (§1)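 IMAP fluorescence-polarization kinase assay at 10 µmol/L compound, run in triplicate by a contract lab. A fluorescently labeled substrate peptide is phosphorylated, then nanoparticles carrying trivalent metal bind the phosphopeptide and slow its rotation. Read-out is fluorescence polarization, expressed as percent inhibition.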

[4] = target: Proto-oncogene tyrosine-protein kinase Src (Homo sapiens, UniProt P12931); assay: Inhibition of SRC (unknown origin) using fluorescence labeled peptide as substrate at 10 uM by IMAP assay relative to control; method in brief: as §1
[5] = target: Angiopoietin-1 receptor (Homo sapiens) (UniProt Q02763); assay: Inhibition of TIE2 (unknown origin) using biotinylated peptide as substrate at 10 uM by TR-FRET assay relative to control
[6] = target: Tyrosine-protein kinase receptor UFO (Homo sapiens) (UniProt P30530); assay: Inhibition of AXL (unknown origin) using biotinylated peptide as substrate at 10 uM by TR-FRET assay relative to control
[7] = target: Hepatocyte growth factor receptor (Homo sapiens, UniProt P08581); assay: Inhibition of c-MET (unknown origin) using fluorescence labeled peptide as substrate at 10 uM by IMAP assay relative to control; method in brief: as §1
[8] = target: Angiopoietin-1 receptor (Homo sapiens) (UniProt Q02763); assay: Inhibition of TIE2 (unknown origin) using fluorescence labeled peptide as substrate at 10 uM by IMAP assay relative to control; method in brief: as §1
[9] = target: TRAF family member-associated NF-kappa-B activator (Homo sapiens, UniProt Q92844); assay: Binding affinity to TANK in SILAC-labeled human MDA-MB-231 cells lysate by mass spectrometry based kinAffinity assay; assay type: subcellular
Method in brief: (§2)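 MDA-MB-231 lysate applied to KinAffinity matrix of immobilized broadband kinase inhibitors at graded densities to obtain BC50 per target. Competition then run with increasing free compound to give CC50; Kd derived by Cheng-Prusoff. Two competition experiments in parallel to check equilibrium, one with lysate pre-incubated with compound before adding matrix. Quantitation by mass spectrometry.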

[10] = AUC (0 to infinity) in mouse at 1 to 2 mg/kg, iv by LC/MS/MS analysis; assay type: ADME, organism-based; details: in vivo
Method in brief: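 Male ICR mice (27 ± 5 g, n = 3) dosed iv via tail vein at 2 or 1 mg/kg in 30% PEG400/5% ethanol in water. Jugular blood (0.3 mL, heparin) sampled at set times over 24 h or more; plasma separated, acetonitrile-precipitated, drug quantified by LC/MS/MS; parameters from noncompartmental-type software estimation.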

[11] = target: Serine/threonine-protein kinase 3 (Homo sapiens, UniProt Q13188); assay: Binding affinity to MST2 in SILAC-labeled human MDA-MB-231 cells lysate by mass spectrometry based kinAffinity assay; assay type: subcellular; method in brief: as §2
[12] = target: Tyrosine-protein kinase Fyn (Homo sapiens, UniProt P06241); assay: Binding affinity to FYN in SILAC-labeled human MDA-MB-231 cells lysate by mass spectrometry based kinAffinity assay; assay type: subcellular
Method in brief: (§3)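 Chemical proteomics: MDA-MB-231 lysate bound to matrix of immobilized broad kinase inhibitors at several densities (BC50), then competed with increasing free compound (CC50); proteins quantified by mass spectrometry, Kd via Cheng-Prusoff. Two competition formats run in parallel to check equilibrium.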

[13] = Stability in mouse plasma assessed as parent compound remaining; assay type: ADME, cell-free
[14] = target: Non-receptor tyrosine-protein kinase TNK1 (Homo sapiens, UniProt Q13470); assay: Binding affinity to TNK1 in SILAC-labeled human MDA-MB-231 cells lysate by mass spectrometry based kinAffinity assay; assay type: subcellular; method in brief: as §2
Focal adhesion kinase 1 = Focal adhesion kinase 1 (Homo sapiens, UniProt Q05397); assay: Binding affinity to FAK in SILAC-labeled human MDA-MB-231 cells lysate by mass spectrometry based kinAffinity assay; assay type: subcellular; method in brief: as §3
[15] = target: Tyrosine-protein kinase Fer (Homo sapiens, UniProt P16591); assay: Binding affinity to FER in SILAC-labeled human MDA-MB-231 cells lysate by mass spectrometry based kinAffinity assay; assay type: subcellular; method in brief: as §3
[16] = Apparent permeability from basolateral to apical side in human Caco2 cells at 10 uM after 2 hrs by LC-MS/MS analysis; assay type: ADME, cell-based; details: Caco-2
Method in brief: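 Caco-2 cells differentiated three weeks in 96-well format, monolayer integrity checked by Lucifer yellow transport. Compound at 10 µM for 2 h; apical buffer HBSS/10 mM HEPES/glucose pH 6.5 with 100 µM Lucifer yellow, basolateral buffer pH 7.4. Papp = (dQ/dt)/C0A; efflux ratio Papp(B→A)/Papp(A→B).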

[17] = Toxicity in mouse assessed as drug tolerability at 300 mg/kg, po; assay type: organism-based; details: in vivo
Activin receptor type-1 = Activin receptor type-1 (Homo sapiens, UniProt Q04771); assay: Binding affinity to ACVR1 in SILAC-labeled human MDA-MB-231 cells lysate by mass spectrometry based kinAffinity assay; assay type: subcellular; method in brief: as §3

Sequence of Angiopoietin-1 receptor (Homo sapiens) (Q02763 whole entry): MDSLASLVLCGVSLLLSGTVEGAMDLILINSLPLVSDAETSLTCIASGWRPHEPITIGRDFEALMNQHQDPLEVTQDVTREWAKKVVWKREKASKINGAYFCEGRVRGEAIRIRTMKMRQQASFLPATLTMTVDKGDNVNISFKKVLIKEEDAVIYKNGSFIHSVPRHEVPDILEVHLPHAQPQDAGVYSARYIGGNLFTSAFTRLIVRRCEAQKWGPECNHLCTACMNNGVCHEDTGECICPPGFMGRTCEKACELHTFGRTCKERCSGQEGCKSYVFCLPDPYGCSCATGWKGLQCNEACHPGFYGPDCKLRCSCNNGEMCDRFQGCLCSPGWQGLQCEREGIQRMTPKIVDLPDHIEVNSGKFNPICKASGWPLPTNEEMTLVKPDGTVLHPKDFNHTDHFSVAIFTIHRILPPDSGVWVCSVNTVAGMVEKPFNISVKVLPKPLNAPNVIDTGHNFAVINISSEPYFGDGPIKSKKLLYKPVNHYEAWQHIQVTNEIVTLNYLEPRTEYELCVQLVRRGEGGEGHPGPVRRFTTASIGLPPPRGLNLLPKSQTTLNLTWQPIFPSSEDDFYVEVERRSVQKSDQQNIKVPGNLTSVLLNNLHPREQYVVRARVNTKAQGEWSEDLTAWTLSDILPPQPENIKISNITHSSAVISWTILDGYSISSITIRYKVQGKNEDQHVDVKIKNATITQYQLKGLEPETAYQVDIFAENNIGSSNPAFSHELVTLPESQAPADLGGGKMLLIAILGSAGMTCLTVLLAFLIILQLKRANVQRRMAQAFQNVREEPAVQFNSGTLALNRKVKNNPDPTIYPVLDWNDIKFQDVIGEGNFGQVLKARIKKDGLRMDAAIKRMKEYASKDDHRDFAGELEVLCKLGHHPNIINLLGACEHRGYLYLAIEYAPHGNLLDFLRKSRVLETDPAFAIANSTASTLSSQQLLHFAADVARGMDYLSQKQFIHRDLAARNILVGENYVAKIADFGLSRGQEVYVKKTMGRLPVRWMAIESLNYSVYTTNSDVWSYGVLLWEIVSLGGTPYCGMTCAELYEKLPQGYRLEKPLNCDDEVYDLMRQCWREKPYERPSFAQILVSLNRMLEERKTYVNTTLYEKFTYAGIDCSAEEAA
Sequence of Hepatocyte growth factor receptor (P08581 whole entry): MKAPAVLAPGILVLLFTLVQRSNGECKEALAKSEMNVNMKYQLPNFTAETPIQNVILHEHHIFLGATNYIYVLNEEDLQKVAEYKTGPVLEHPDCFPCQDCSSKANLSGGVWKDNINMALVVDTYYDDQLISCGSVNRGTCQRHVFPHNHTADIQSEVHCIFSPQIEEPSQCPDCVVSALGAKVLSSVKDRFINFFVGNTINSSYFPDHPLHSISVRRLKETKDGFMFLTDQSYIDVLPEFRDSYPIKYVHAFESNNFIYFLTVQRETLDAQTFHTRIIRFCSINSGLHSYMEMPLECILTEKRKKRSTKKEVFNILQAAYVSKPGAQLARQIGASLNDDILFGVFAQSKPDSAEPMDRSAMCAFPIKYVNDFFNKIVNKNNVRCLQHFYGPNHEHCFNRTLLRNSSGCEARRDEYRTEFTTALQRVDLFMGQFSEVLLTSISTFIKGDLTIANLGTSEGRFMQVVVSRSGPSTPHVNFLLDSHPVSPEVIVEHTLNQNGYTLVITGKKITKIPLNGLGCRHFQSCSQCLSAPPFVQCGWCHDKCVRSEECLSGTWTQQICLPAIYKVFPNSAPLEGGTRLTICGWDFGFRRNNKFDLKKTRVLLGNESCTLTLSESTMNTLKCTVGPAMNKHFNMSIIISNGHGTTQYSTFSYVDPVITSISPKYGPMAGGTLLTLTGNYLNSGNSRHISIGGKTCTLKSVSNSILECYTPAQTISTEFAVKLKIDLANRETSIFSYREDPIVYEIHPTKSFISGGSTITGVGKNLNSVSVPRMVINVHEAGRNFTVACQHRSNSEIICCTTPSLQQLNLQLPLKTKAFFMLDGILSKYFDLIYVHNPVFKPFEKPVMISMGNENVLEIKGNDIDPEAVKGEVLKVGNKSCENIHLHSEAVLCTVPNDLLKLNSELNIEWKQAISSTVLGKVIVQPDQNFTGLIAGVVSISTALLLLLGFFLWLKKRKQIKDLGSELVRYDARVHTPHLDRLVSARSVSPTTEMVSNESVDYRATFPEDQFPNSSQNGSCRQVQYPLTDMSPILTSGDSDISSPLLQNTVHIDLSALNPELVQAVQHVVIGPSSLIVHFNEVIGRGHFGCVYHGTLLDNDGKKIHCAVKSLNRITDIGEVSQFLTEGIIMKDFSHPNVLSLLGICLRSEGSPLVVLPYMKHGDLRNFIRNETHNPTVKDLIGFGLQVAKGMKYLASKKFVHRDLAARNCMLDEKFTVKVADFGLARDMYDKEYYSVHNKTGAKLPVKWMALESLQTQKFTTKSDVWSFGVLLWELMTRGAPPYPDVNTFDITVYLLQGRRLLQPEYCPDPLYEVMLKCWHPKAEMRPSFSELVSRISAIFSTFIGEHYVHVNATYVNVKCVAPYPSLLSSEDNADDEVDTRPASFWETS
Sequence of Proto-oncogene tyrosine-protein kinase Src (P12931 2-536 limits assumed): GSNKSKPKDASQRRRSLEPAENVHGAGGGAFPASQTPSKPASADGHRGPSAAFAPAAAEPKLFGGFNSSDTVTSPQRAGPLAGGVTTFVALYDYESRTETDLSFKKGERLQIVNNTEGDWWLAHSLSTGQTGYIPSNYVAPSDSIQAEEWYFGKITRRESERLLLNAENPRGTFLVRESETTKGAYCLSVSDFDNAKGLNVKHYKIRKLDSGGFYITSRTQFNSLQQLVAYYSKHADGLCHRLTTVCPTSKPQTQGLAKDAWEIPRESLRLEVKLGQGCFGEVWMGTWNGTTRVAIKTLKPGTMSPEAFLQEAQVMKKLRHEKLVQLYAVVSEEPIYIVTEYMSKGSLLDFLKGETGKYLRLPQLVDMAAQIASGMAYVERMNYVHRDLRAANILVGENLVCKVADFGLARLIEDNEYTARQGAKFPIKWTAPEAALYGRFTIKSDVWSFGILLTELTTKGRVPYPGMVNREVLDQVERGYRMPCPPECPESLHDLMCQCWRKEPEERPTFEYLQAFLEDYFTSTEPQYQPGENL
Sequence of Tyrosine-protein kinase ABL1 (Homo sapiens) (P00519 whole entry): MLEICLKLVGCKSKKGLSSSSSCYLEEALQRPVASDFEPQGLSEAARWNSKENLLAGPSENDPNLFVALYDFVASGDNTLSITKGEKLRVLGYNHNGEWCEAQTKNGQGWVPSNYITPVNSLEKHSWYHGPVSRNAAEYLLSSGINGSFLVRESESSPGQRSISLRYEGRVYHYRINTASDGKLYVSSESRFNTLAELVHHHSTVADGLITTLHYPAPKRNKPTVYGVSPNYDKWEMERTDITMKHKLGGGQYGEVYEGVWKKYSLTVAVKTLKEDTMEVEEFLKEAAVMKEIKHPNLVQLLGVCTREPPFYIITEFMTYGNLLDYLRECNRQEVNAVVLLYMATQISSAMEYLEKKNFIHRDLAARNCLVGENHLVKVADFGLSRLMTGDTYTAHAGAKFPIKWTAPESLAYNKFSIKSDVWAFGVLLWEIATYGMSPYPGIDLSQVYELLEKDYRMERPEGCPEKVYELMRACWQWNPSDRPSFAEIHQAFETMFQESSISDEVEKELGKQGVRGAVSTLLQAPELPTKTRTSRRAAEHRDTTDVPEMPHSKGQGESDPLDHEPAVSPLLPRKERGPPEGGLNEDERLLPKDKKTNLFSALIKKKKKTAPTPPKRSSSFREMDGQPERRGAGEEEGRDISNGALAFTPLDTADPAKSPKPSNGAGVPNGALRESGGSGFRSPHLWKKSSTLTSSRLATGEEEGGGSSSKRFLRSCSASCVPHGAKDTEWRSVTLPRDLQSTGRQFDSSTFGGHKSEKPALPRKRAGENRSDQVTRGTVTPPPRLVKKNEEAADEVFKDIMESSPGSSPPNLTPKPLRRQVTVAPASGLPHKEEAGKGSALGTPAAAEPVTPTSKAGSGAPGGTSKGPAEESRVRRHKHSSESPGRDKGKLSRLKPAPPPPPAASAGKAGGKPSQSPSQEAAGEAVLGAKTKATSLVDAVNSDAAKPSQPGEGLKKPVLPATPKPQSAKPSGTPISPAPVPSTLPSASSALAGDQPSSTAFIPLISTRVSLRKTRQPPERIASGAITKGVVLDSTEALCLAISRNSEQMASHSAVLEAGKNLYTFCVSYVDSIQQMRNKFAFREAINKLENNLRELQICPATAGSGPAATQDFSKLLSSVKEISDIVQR
Sequence of Serine/threonine-protein kinase 3 (Q13188 whole entry): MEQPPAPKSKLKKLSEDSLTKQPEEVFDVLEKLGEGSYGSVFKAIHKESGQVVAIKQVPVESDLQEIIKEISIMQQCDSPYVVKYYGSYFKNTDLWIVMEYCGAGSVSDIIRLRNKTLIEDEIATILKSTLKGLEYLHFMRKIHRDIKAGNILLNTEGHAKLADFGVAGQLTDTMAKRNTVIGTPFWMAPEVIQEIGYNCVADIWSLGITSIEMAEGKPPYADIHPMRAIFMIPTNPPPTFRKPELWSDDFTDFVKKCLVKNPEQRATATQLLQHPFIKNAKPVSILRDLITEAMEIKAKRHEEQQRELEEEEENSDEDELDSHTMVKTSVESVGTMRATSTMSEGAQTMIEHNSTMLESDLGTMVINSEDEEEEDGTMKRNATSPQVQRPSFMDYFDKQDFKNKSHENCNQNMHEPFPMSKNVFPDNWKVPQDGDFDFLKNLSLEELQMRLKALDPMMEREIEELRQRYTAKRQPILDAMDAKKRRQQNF
Sequence of TRAF family member-associated NF-kappa-B activator (Q92844 whole entry): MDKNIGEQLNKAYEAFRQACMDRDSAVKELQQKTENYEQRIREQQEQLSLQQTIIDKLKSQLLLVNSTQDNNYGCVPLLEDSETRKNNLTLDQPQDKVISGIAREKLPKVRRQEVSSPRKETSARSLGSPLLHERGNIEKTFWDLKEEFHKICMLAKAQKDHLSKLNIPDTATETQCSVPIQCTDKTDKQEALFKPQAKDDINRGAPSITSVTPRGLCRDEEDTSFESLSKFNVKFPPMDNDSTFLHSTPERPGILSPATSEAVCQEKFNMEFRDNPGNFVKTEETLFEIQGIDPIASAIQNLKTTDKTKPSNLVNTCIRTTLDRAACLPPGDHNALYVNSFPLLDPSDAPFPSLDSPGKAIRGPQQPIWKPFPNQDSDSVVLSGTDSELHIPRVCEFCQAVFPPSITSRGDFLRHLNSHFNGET

SMILES	Efficacy [1]	IC50 [2]	Efficacy [3]	Efficacy [4]	Efficacy [5]	Efficacy [6]	Efficacy [7]	Efficacy [8]	Kd(free) [9]	AUC(0-inf) [10]	Kd(free) [11]	Kd(free) [12]	Stability [13]	Kd(free) [14]	Kd(free) (Focal adhesion kinase 1)	Kd(free) [15]	Papp B→A at 2 h, 10 µM [16]	Activity [17]	Kd(free) (Activin receptor type-1)
COc1cc2c(Oc3ccc(NS(=O)(=O)c4ccccc4C(F)(F)F)cc3F)ccnc2cc1OCCCN1CCN(C)CC1	83 to 100%	21 nM	83 to 100%	83 to 100%	83 to 100%	83 to 100%	83 to 100%	83 to 100%	–	–	–	–	–	–	–	–	–	–	–
COc1cc2c(Oc3ccc(NS(=O)(=O)c4cc(F)ccc4F)cc3F)ccnc2cc1OCCCN1CCN(C)CC1	83 to 100%	27 nM	83 to 100%	83 to 100%	83 to 100%	83 to 100%	83 to 100%	83 to 100%	3418 nM	2650 ng·h/mL	> 6454 nM	64 nM	108%	24 nM	4445 nM	679 nM	17 ×10⁻⁶ cm/s	Non-Toxic	52 nM
COc1cc2c(Oc3ccc(NS(=O)(=O)c4c(F)cccc4F)cc3F)ccnc2cc1OCCCN1CCN(C)CC1	83 to 100%	35 nM	83 to 100%	83 to 100%	83 to 100%	83 to 100%	83 to 100%	83 to 100%	1567 nM	–	5223 nM	38 nM	–	14 nM	2212 nM	304 nM	–	–	> 70 nM
COc1cc2c(Oc3ccc(NS(=O)(=O)c4cc(F)ccc4F)cc3F)ccnc2cc1OCCCN1CCCC(C)C1 (centres undefined)	83 to 100%	28 nM	83 to 100%	83 to 100%	83 to 100%	83 to 100%	83 to 100%	83 to 100%	–	1400 ng·h/mL	–	–	98.8%	–	–	–	14.6 ×10⁻⁶ cm/s	Non-Toxic	–
